Laboratory results from article PMC5403476 (International Journal of Molecular Medicine, 2017).
Residues, ends and D or L forms follow the SMILES beside them.

What was measured:
Assay type in all cases: cell-based, human
EA.hy926 cells = test: Cell viability by MTT assay; conditions: 62.5, 125 and 250 µM, up to 250 µM; presence or absence of Ang II (1 µM); 24 h
How it was run: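 EA.hy926 cells were grown in DMEM with 10% FBS, penicillin and streptomycin at 37°C in 5% CO2. Cells were treated with Ang II (1 µM) plus test compound (62.5, 125 or 250 µM) for 24 h at 37°C, then with MTT for 4 h. Plates were spun and formazan was dissolved in DMSO, read at 540 nm. Data are mean ± SD of at least 3 experiments, compared by unpaired t-test.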

[1] = test system: p38 MAPK phosphorylation in EA.hy926 cells; test: Phosphorylation of p38 MAPK by western blot; conditions: 30 min
How it was run: (§1)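 Ang II-stimulated EA.hy926 cells were lysed for 60 min in Tris/EDTA/NP-40 buffer with phosphatase and protease inhibitors, and protein was measured by BCA. Each lane took 40 µg protein on SDS-PAGE, transferred to nitrocellulose and blocked 2 h in 5% milk/TBS-T. Primary antibodies (1:1,000) were applied overnight at 4°C and secondaries at 1:3,000, with ECL detection and densitometry. Data are mean ± SD, at least 3 experiments.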

[2] = test system: ERK phosphorylation in EA.hy926 cells; test: Phosphorylation of ERK by western blot; conditions: 30 min
How it was run: as §1

[3] = test system: intracellular ROS in Ang II-stimulated EA.hy926 cells; test: Intracellular ROS generation; conditions: Ang II alone (1 µM, 30 min), compared with the untreated cells
How it was run: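 Cells were seeded for 24 h, then pre-treated with test compound for 30 min. Ang II (1 µM) was added for a further 30 min at 37°C. Cells were loaded with 40 µM carboxy-DCFH-DA, and DCF fluorescence plus DAPI were imaged by fluorescence microscopy.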

[4] = test system: JNK phosphorylation in EA.hy926 cells; test: Phosphorylation of JNK by western blot; conditions: 30 min
How it was run: as §1

[5] = test system: ET-1 expression in Ang II-stimulated EA.hy926 cells; test: ET-1 expression by western blot; conditions: 24 h
How it was run: as §1

[6] = test system: NO production in Ang II-stimulated EA.hy926 cells; test: NO production; conditions: Ang II alone (1 µM, 24 h), compared with the untreated cells
How it was run: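 EA.hy926 cells were incubated with test compound and Ang II for 24 h. Nitrite in the medium was taken as the NO indicator. Medium was mixed 1:1 with Griess reagent (1% sulfanilamide, 0.1% naphthylethylenediamine dihydrochloride in 2.5% phosphoric acid) for 10 min at room temperature and read at 540 nm, with fresh medium as blank. Data are mean ± SD, at least 3 experiments.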

[7] = test system: iNOS expression in Ang II-stimulated EA.hy926 cells; test: iNOS expression by western blot; conditions: 24 h
How it was run: as §1

Row | Compound | cytotoxic effect (MTT) (EA.hy926 cells) | phosphorylated p38 MAPK, Ang II alone [1] | phosphorylated ERK, Ang II alone [2] | ROS fluorescence intensity, Ang II alone [3] | phosphorylated JNK, Ang II alone [4] | ET-1 expression, Ang II alone [5] | NO generation, Ang II alone [6] | iNOS expression, Ang II alone [7]
1 | CSCC[C@H](NC(=O)[C@@H](N)[C@@H](C)O)C(=O)N[C@@H](CCC(=O)O)C(=O)N1CCC[C@H]1C(=O)NCC(=O)N[C@@H](CCCCN)C(=O)N1CCC[C@H]1C(=O)O [purified peptide, Thr-Met-Glu-Pro-Gly-Lys-Pro] (H-TMEPGKP-OH) | No significant toxic effects |  |  |  |  |  |  | 
2 | angiotensin II (DRVYIHPF; Angiotensin-2; UniProt P01019 25-32, looked up) [Ang II] |  | elevated | elevated | increased markedly | elevated | markedly increased | markedly induced NO generation | markedly increased
